Measurements pooled from the literature.
Lines come from different studies, so protocols differ.
FLT3: Receptor-type tyrosine-protein kinase FLT3 (FLT3, Homo sapiens, UniProt P36888)
FLT3 F691L/ITD: Receptor-type tyrosine-protein kinase FLT3 (FLT3, Homo sapiens, UniProt P36888, F691L/ITD)
FLT3 autoinhibited: Receptor-type tyrosine-protein kinase FLT3, autoinhibited (FLT3, Homo sapiens, UniProt P36888)
FLT3 D835Y: Receptor-type tyrosine-protein kinase FLT3 (FLT3, Homo sapiens, UniProt P36888, D835Y)
FLT3 N841I: Receptor-type tyrosine-protein kinase FLT3 (FLT3, Homo sapiens, UniProt P36888, N841I)
FLT3 D835H: Receptor-type tyrosine-protein kinase FLT3 (FLT3, Homo sapiens, UniProt P36888, D835H)
FLT3 ITD: Receptor-type tyrosine-protein kinase FLT3 (FLT3, Homo sapiens, UniProt P36888, ITD)
FLT3 R834Q: Receptor-type tyrosine-protein kinase FLT3 (FLT3, Homo sapiens, UniProt P36888, R834Q)

For Nc1ncnc2occ(-c3ccc(NC(=O)Nc4cc(C(F)(F)F)ccc4F)cc3)c12, the remaining signal was 1.8% (FLT3; cell-free assay, inhibitor; 20 µM).
CC(=O)Nc1c(C(C)=O)c(=O)n(C)c2nc(-c3ccc(Cl)cc3Cl)c(-c3ccc(Cl)cc3)cc12 has a remaining binding of 100% (FLT3 F691L/ITD; cell-free assay, competition with immobilised ligand; 1 µM).
O=C(c1ccc(Nc2nccc(-c3cc4ccccc4s3)n2)cc1)N1CCC(N2CCCC2)CC1 has a remaining binding of 37% (Receptor-type tyrosine-protein kinase FLT3 (FLT3, Homo sapiens, UniProt P36888, K663Q); binding, competition with immobilised ligand; 1 µM).
O=C(NCCCC1CCCCC1)c1ccc(CNC(=O)c2cnn(-c3ccccc3)c2C(F)(F)F)cc1 gave a remaining binding of 100% (FLT3 autoinhibited; cell-free assay, competition with immobilised ligand; 0.1 µM).
With CCN(CC)CCNC(=O)c1c(C)[nH]c(/C=C2\C(=O)Nc3ccc(F)cc32)c1C the remaining activity was 1% (FLT3; enzyme activity, inhibitor; 0.1 µM).
The remaining activity of Cc1ccc(NC(=O)c2ccc(C)c(C(F)(F)F)c2)cc1C#Cc1nn(C2CCC(O)CC2)c2ncnc(N)c12 (stereo not drawn) is reported as 118% (FLT3 D835Y; enzyme activity, inhibitor; 10 µM).
With N[C@@H]1CCN(c2nccc(-c3cnn4ncccc34)n2)C1 the remaining binding was 100% (FLT3 autoinhibited; binding; 1 µM).
Cc1c(NC(=O)c2cc(C(N)=O)nc3cc(F)ccc23)c(C(F)(F)F)nn1Cc1ccc(C(C)(C)C)cc1 has a remaining binding of 100% (FLT3; cell-free assay, competition with immobilised ligand; 1 µM).
O=C(NCCCN1CCOCC1)c1ccc(Nc2nccc(-c3cc4ccccc4s3)n2)cc1 gave a remaining binding of 9.2% (FLT3 N841I; binding, competition with immobilised ligand; 1 µM).
For Cc1ccc(C(=O)Nc2ccc(CN3CCN(C)CC3)c(C(F)(F)F)c2)cc1C#Cc1cnc2cccnn12, the remaining activity was 0% (FLT3 N841I; enzyme activity, inhibitor; 23.5 nM).
C[C@@H]1CCN(c2nccc(-c3cnn4ncccc34)n2)C1 has a remaining binding of 100% (FLT3 D835H; binding; 1 µM).
With CN(C)C1CCN(CC#Cc2nn(C3CCCC3)c3nc(NCc4ccccc4)ncc23)C1 (stereo not drawn) the inhibition was 59% (FLT3; enzyme activity, inhibitor, FRET; 10 µM).
For CNC(=O)c1cc(Oc2ccc(NC(=O)Nc3ccc(Cl)c(C(F)(F)F)c3)cc2)ccn1, the remaining signal was 9.22% (FLT3; cell-free assay; 0.5 µM).
The binding vs control of Fc1cccc(-n2cnc3c(NCc4nc5c(F)c(F)ccc5[nH]4)nc(N4CCOCC4)nc32)c1 is reported as 41% (FLT3 D835Y; binding, competition with immobilised ligand; 10 µM).
With CCN(CC)CCNC(=O)c1c(C)[nH]c(/C=C2\C(=O)Nc3ccc(F)cc32)c1C the remaining signal was 2.71% (FLT3; cell-free assay; 0.5 µM).
With CCN(CC)c1ccc(C2=NNC(=O)CC2C)cc1[N+](=O)[O-] (stereo not drawn) the remaining activity was 89% (FLT3; enzyme activity, inhibitor; 10 µM).
The activity vs control of Cc1cc(NC(=O)c2cccc3cc(-c4cccc5[nH]nc(N)c45)ccc23)ccc1F is reported as 98% (FLT3 D835Y; enzyme activity, inhibitor; 0.1 µM).
For CCCCN(CCCC)C(=O)CN1C[C@@H](c2cc(OC)c3c(c2)OCO3)[C@H](C(=O)O)[C@H]1CC(C)(C)CCC, the remaining binding was 97.4% (FLT3 autoinhibited; cell-free assay, competition with immobilised ligand; 1 µM).
For O=C(Nc1cnn(-c2csc(C(=O)NC3COC3)c2)c1)Nc1ccccc1Cl, the remaining activity was 89.7% (FLT3; enzyme activity, inhibitor; 5 µM).
CC(=O)N1CCC(c2ccc(C(=O)NC(=N)N)cc2C(F)(F)F)CC1 gave a remaining binding of 100% (FLT3; cell-free assay, competition with immobilised ligand; 1 µM).
The remaining binding of CN(C)c1ncc(F)c(-c2cnn3ncccc23)n1 is reported as 100% (FLT3 D835Y; binding; 1 µM).
Cc1cnc(-c2ccc(-c3ccc(NC(=O)Nc4c(F)cc(F)cc4F)cc3F)c3c2C(=O)NC3)[nH]1 has an activity vs control of 1.6% (FLT3 ITD; enzyme activity, inhibitor; 1 µM, 90 min).
CN(c1nccc(-c2cnn3ncccc23)n1)C1CC1 gave a remaining binding of 78% (Receptor-type tyrosine-protein kinase FLT3 (FLT3, Homo sapiens, UniProt P36888, D835V); binding; 1 µM).
O=C(c1ccc(Nc2ncc(Cl)c(-c3cc4ccccc4s3)n2)cc1)N1CCC(N2CCCC2)CC1 gave a remaining binding of 6.2% (FLT3 ITD; binding, competition with immobilised ligand; 1 µM).
The remaining activity of Cc1[nH]c(/C=C2\C(=O)Nc3ccc(F)cc32)c(C)c1C(=O)N[C@H]1CCN(C(=O)N(C)C)C1 is reported as 2% (FLT3; enzyme activity, inhibitor; 1 µM).
O=C(NCCCN1CCOCC1)c1ccc(Nc2ncc(Cl)c(-c3ccc(Cl)s3)n2)cc1 has a remaining binding of 3.1% (FLT3 D835H; binding, competition with immobilised ligand; 1 µM).
COc1cc(Nc2c(C#N)cnc3cc(OCCCN4CCN(C)CC4)c(OC)cc23)c(Cl)cc1Cl has a remaining signal of 30.3% (FLT3; cell-free assay; 0.5 µM).
With CN([C@@H]1CCc2c(CC(=O)O)c3cc(S(C)(=O)=O)ccc3n2C1)S(=O)(=O)c1ccc(F)cc1 the remaining binding was 100% (FLT3 N841I; cell-free assay, competition with immobilised ligand; 1 µM).
The remaining binding of COc1ccnn2ncc(-c3ccnc(N(C)C)n3)c12 is reported as 100% (FLT3 D835H; binding; 1 µM).
For NS(=O)(=O)c1cc(NC(=O)C2(c3ccccc3Cl)CC2)ccc1Oc1cccc(Cl)c1, the remaining binding was 100% (FLT3 R834Q; cell-free assay, competition with immobilised ligand; 1 µM).
For CCCOc1ccc(OC)c(F)c1C(=O)c1ccc(C(=O)N[C@@H]2CNC[C@H]2NC(=O)c2ccc3[nH]ncc3c2)cc1, the remaining activity was 12% (FLT3 D835Y; enzyme activity, inhibitor; 10 µM).
Cc1cnc(Nc2ccc(C(=O)N3CCC(N4CCCC4)CC3)cc2)nc1-c1cc2ccccc2s1 gave a remaining binding of 1.6% (FLT3; binding, competition with immobilised ligand; 1 µM).
For c1cnn2ncc(-c3ccnc(N4CCC45COC5)n3)c2c1, the remaining binding was 62% (FLT3 D835Y; binding; 1 µM).
The remaining binding of CC(C)CC(=O)N1CCc2nc(-c3ccc(Br)cc3)nc(N(C)Cc3ccccc3)c2C1 is reported as 68% (FLT3 F691L/ITD; cell-free assay, competition with immobilised ligand; 0.1 µM).
C[S+]([O-])c1ccc(-c2nc(-c3ccncc3)c(-c3ccc(F)cc3)[nH]2)cc1 (stereo not drawn) has a remaining signal of 91.5% (FLT3; cell-free assay; 0.5 µM).
CC1CCCN1c1nccc(-c2cnn3ncccc23)n1 (stereo not drawn) gave a remaining binding of 100% (FLT3 R834Q; binding; 1 µM).
